What all share (format): cell-based
What all share (settings): mdck-ii

Data set [1] addresses T1, ATP-binding cassette sub-family C member 2 (Homo sapiens, UniProt Q92887). The data set can be described thus: Inhibition of human MRP2 expressed in MDCK2 cells assessed as increase in intracellular CMF fluorescence by CMFDA assay. The method, boiled down:
(§1)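 MDCKII cells stably transfected with human MRP1, MRP2 or MRP3 cDNA, parental MDCKII as control, grown in DMEM with 10% FCS. Cells preincubated 30 min at 37 °C in darkness ± inhibitor in HBSS with 1 mM pyruvate, then 50 nM CMFDA (final) added for 10 min. Intracellular CMF fluorescence read by confocal laser-scanning microscopy. 20 µM MK571 positive control. At least triplicate, different days.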

Data set [2] has as its target T2, Multidrug resistance-associated protein 1 (Homo sapiens, UniProt P33527). The data set can be described thus: Inhibition of human MRP1 expressed in MDCK2 cells assessed as increase in intracellular CMF fluorescence by CMFDA assay. The gist of the method:
as §1

Data set [3] deals with T1, ATP-binding cassette sub-family C member 2. The data set can be described thus: Inhibition of human MRP2 expressed in MDCK2 cells assessed as increase in intracellular CMF fluorescence at 10 uM by CMFDA assay. The gist of the method:
as §1

In data set [4] the target is T2, Multidrug resistance-associated protein 1. The data set can be described thus: Inhibition of human MRP1 expressed in MDCK2 cells assessed as increase in intracellular CMF fluorescence at 10 uM by CMFDA assay. The method, boiled down:
as §1

Data set [5] addresses T3, ATP-binding cassette sub-family C member 3 (Homo sapiens, UniProt O15438). The data set can be described thus: Inhibition of human MRP3 expressed in MDCK2 cells assessed as increase in intracellular CMF fluorescence at 10 uM by CMFDA assay. The gist of the method:
as §1

The target in data set [6] is T3, ATP-binding cassette sub-family C member 3. The data set can be described thus: Inhibition of human MRP3 expressed in MDCK2 cells assessed as increase in intracellular CMF fluorescence at 16.7 uM by CMFDA assay. The gist of the method: as §1
The target is the same in data set [7]. The data set can be described thus: Inhibition of human MRP3 expressed in MDCK2 cells assessed as increase in intracellular CMF fluorescence by CMFDA assay. The method, boiled down: as §1
Data set [8] has as its target T2, Multidrug resistance-associated protein 1. The data set can be described thus: Inhibition of human MRP1 expressed in MDCK2 cells assessed as increase in intracellular CMF fluorescence at 16.7 uM by CMFDA assay. The method, boiled down: as §1
Data set [9] addresses T1, ATP-binding cassette sub-family C member 2. The data set can be described thus: Inhibition of human MRP2 expressed in MDCK2 cells assessed as increase in intracellular CMF fluorescence at 16.7 uM by CMFDA assay. The method, boiled down:
as §1

The structures appear in SMILES notation.

T3 sequence (O15438 whole entry): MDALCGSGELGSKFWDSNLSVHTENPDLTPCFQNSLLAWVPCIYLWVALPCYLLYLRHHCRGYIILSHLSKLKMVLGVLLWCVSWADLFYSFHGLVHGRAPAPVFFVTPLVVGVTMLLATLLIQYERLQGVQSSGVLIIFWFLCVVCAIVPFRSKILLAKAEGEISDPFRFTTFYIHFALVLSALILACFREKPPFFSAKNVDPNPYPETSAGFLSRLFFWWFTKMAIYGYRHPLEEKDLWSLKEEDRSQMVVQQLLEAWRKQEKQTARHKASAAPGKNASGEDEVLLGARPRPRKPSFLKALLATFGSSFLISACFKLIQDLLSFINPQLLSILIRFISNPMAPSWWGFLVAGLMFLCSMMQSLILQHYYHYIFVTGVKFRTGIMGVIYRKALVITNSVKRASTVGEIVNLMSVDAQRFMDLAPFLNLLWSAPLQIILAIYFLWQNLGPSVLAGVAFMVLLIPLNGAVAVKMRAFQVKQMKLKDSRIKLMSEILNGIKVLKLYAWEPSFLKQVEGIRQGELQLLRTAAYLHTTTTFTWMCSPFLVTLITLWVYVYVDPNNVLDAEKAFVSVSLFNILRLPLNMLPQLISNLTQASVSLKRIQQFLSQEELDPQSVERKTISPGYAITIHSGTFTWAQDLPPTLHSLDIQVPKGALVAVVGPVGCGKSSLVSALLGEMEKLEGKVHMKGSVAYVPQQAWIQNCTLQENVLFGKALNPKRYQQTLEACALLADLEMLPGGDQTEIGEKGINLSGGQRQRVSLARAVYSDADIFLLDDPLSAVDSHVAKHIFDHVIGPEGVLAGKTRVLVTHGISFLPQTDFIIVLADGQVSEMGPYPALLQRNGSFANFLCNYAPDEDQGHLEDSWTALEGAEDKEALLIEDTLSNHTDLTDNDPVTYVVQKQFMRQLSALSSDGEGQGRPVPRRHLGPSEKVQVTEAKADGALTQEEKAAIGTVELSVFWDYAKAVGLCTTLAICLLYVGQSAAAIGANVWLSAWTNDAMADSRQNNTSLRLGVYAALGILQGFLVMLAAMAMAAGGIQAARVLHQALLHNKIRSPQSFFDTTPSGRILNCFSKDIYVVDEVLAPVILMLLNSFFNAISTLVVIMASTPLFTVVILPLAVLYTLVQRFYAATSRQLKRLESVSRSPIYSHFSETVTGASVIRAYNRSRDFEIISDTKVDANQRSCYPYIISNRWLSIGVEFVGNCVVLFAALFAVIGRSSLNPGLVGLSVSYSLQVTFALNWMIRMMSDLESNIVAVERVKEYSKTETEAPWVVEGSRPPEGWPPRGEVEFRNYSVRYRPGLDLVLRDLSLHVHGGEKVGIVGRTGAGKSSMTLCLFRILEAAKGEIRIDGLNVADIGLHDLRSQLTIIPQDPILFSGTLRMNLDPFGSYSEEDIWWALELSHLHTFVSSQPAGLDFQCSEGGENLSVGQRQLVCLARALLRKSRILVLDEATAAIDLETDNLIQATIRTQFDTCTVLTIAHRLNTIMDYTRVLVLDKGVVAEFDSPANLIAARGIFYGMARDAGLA
T2 sequence (P33527 whole entry): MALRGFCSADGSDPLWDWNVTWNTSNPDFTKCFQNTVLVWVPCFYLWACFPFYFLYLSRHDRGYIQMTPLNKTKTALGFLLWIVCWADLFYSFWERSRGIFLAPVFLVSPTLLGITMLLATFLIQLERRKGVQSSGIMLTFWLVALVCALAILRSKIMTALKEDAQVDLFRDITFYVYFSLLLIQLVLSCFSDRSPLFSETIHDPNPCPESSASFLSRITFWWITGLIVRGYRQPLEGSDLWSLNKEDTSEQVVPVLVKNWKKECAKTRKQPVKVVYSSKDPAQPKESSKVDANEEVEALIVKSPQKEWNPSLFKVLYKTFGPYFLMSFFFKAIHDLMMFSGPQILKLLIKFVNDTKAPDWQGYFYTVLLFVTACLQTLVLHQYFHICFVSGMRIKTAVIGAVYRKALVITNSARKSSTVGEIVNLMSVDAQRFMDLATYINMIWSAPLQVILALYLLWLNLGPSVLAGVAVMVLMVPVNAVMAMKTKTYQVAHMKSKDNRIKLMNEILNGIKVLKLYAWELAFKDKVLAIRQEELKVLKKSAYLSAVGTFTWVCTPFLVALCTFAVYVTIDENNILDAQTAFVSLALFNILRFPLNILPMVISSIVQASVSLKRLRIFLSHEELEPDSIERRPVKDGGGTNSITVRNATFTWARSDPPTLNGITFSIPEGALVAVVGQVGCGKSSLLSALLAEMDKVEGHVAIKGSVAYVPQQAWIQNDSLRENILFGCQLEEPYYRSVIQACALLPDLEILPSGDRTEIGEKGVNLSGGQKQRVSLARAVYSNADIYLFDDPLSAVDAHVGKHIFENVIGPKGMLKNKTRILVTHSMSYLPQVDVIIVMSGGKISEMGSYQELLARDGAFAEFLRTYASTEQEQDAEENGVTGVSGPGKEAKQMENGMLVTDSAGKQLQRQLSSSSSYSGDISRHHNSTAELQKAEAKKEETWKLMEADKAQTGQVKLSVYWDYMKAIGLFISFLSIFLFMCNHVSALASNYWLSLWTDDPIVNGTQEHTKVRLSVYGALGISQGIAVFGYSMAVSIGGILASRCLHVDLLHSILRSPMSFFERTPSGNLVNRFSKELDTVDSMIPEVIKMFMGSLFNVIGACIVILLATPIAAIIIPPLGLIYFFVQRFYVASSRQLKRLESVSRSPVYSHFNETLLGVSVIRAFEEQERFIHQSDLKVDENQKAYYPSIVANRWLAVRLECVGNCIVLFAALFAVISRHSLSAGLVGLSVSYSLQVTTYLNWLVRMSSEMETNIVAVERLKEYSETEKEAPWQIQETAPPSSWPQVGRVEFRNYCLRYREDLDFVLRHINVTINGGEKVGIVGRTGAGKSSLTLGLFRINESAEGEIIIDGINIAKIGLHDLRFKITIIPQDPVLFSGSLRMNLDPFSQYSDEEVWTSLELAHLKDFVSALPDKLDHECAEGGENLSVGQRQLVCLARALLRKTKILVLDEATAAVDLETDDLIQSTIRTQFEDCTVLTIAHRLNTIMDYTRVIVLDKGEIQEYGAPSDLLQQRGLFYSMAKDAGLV
T1 sequence (Q92887 whole entry): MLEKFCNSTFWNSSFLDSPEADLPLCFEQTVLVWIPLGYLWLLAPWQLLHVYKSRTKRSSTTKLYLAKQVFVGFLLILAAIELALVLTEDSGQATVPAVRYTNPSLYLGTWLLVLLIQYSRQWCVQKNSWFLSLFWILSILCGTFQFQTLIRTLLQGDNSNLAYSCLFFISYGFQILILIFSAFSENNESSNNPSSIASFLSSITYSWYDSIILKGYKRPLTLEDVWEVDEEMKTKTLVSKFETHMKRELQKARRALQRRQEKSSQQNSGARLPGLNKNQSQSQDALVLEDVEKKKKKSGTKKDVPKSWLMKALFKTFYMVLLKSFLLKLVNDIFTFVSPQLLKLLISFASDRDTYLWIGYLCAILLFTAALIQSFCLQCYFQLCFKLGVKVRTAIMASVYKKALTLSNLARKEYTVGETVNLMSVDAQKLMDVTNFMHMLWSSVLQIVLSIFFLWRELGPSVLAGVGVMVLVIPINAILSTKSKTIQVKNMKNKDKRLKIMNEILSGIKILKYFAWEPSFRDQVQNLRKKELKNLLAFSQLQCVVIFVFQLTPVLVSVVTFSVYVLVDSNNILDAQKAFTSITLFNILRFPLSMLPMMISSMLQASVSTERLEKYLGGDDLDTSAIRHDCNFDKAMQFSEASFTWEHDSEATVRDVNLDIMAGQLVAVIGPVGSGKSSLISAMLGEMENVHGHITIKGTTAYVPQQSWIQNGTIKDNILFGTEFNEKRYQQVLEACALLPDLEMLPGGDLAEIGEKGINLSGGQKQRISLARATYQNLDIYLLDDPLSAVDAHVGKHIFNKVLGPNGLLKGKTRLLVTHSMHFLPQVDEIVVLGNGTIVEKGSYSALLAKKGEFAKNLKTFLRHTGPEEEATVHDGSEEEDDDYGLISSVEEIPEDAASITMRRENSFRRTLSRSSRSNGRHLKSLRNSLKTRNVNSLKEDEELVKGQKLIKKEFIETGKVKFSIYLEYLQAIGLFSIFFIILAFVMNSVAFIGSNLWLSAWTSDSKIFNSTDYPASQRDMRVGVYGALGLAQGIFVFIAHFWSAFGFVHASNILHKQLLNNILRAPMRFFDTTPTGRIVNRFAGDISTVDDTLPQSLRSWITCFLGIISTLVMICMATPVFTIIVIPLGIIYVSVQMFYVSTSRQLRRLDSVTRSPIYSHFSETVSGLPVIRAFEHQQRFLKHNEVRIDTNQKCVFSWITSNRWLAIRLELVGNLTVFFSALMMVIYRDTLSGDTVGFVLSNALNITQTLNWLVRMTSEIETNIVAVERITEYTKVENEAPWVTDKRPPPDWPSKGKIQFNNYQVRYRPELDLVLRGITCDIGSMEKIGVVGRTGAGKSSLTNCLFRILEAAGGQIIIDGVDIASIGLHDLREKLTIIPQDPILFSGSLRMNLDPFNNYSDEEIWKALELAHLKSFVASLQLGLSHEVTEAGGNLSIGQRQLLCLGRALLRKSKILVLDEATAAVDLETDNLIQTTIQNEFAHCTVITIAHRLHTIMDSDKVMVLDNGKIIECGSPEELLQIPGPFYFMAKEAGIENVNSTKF

Consider `Nc1nc(NC2CC2)c2ncn([C@H]3C=C[C@@H](CO)C3)c2n1` [ABACAVIR], for which the Activity entry was “Dose-dependent effect” in data set [1]; “Dose-dependent effect” in data set [2]; “Active” in data set [3]; “Active” in data set [4]; “Active” in data set [5].

With `CC(C)Nc1cccnc1N1CCN(C(=O)c2cc3cc(NS(C)(=O)=O)ccc3[nH]2)CC1` [DELAVIRDINE], the Activity entry in data set [6] is reported as “Active”; in data set [1], “Dose-dependent effect”; in data set [7] it was “Dose-dependent effect”; in [2], “Dose-dependent effect”; in data set [8] it was “Active”; in data set [9], “Active”.

Regarding `O=C1Nc2ccc(Cl)cc2[C@@](C#CC2CC2)(C(F)(F)F)O1` [EFAVIRENZ], the Activity result in data set [1] is “Dose-dependent effect”; in data set [7], “Dose-dependent effect”; in data set [2], “Dose-dependent effect”; in [3], “Active”; in [4], “Active”; in [5], “Active”.

As for `Nc1nc(=O)n([C@@H]2CS[C@H](CO)O2)cc1F` [EMTRICITABINE], the Activity entry in data set [1] was “Dose-dependent effect”; in [7] it was “Dose-dependent effect”; in data set [2], “Dose-dependent effect”; in [3], “Active”; in [4], “Active”; in [5], “Active”.

As for `Nc1ccn([C@@H]2CS[C@H](CO)O2)c(=O)n1` [LAMIVUDINE], the Activity result in data set [1] is “Dose-dependent effect”; in data set [7] it was “Dose-dependent effect”; in [2], “Dose-dependent effect”; in data set [3] it was “Active”; in data set [4] it was “Active”; in data set [5], “Active”.

For the compound `Cc1ccnc2c1NC(=O)c1cccnc1N2C1CC1` [NEVIRAPINE], the Activity result in data set [1] is listed as “Dose-dependent effect”; in data set [7] it was “Dose-dependent effect”; in data set [2], “Dose-dependent effect”; in data set [3], “Active”; in [4], “Active”; in data set [5] it was “Active”.

Regarding `C[C@H](Cn1cnc2c(N)ncnc21)OCP(=O)(O)O` [TENOFOVIR ANHYDROUS], the Activity result is “Dose-dependent effect” in [1]; “Dose-dependent effect” in [7]; “Dose-dependent effect” in data set [2]; “Active” in [3]; “Active” in [4]; “Active” in data set [5].

(Values after ChEMBL document CHEMBL1147049, “Inhibition of MRP1/ABCC1, MRP2/ABCC2, and MRP3/ABCC3 by nucleoside, nucleotide, and non-nucleoside reverse transcriptase inhibitors” (Drug Metab Dispos, 2007).)
